Activity data for twelve molecules are collected here from ChEMBL document CHEMBL2074563, “Involvement of multidrug resistance-associated proteins in regulating cellular levels of (-)-epigallocatechin-3-gallate and its methyl metabolites” (Biochem Biophys Res Commun, 2003).

Common to all, as to assay type: functional, cell-based
Holding throughout (conditions): dog, mdck-ii

Data set [1] deals with T1, Multidrug resistance-associated protein 1 (Homo sapiens, UniProt P33527). The data set is described as follows: TP_TRANSPORTER: uptake in MRP1-expressing MDCKII cells. The essentials:
(§1)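 MDCKII cells stably expressing human MRP1 or MRP2, grown to confluence, were preincubated for 2 h in serum-free HBSS. They were then exposed to [3H]EGCG (10 µM, 0.25 µCi/ml) in HBSS with 100 µM ascorbic acid, plus an efflux inhibitor or DMSO vehicle, for 1 h at 37 °C. Inhibitors were 10 µM indomethacin, 1 mM probenecid or 50 µM MK-571. Cells were washed in ice-cold PBS and lysed in 0.2 N NaOH. Cell-associated radioactivity was counted by scintillation and expressed as a ratio to the no-inhibitor control (mean ± SD, n = 4).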

In data set [2] the target is T2, ATP-binding cassette sub-family C member 2 (Homo sapiens, UniProt Q92887). The data set can be described thus: TP_TRANSPORTER: uptake in MRP2-expressing MDCKII cells. A digest of the protocol: as §1
T2 sequence (Q92887 whole entry): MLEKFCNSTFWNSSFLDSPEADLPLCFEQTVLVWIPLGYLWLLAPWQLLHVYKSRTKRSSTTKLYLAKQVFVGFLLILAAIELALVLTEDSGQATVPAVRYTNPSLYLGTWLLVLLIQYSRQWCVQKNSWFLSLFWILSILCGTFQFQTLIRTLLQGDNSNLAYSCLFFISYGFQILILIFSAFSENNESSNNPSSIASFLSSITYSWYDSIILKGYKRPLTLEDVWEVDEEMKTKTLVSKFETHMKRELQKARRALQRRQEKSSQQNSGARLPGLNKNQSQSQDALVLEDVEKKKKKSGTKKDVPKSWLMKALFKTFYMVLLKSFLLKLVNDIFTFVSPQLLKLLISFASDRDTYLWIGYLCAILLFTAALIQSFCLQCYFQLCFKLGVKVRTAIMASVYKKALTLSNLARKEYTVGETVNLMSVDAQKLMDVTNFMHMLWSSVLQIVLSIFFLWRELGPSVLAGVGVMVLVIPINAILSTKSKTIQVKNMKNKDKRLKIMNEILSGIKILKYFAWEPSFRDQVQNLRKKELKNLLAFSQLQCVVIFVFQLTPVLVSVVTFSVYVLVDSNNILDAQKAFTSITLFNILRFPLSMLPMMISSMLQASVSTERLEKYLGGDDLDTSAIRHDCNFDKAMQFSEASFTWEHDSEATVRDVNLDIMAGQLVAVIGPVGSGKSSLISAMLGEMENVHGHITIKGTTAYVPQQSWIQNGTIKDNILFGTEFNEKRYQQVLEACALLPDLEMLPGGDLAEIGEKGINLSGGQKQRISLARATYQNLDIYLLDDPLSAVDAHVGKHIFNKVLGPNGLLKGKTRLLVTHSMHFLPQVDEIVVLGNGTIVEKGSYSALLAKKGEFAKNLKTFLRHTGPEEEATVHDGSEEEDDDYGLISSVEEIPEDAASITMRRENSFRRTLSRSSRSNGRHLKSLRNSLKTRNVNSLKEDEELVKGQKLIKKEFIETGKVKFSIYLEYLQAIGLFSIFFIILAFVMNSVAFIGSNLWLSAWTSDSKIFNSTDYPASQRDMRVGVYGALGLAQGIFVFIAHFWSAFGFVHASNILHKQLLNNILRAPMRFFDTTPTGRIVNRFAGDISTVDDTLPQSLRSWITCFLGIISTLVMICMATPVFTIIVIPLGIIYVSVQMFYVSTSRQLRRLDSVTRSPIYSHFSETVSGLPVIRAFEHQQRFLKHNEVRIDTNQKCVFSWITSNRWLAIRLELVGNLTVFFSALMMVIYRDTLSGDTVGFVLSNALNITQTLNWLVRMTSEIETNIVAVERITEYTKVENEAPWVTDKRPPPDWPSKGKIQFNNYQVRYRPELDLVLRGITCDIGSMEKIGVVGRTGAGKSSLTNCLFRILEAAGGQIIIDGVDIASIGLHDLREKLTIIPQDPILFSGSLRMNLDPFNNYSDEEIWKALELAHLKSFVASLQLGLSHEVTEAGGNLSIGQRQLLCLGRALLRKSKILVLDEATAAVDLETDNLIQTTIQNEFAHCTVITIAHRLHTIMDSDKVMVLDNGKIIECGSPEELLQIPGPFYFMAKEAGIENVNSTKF
For data set [3], the target named is T1, Multidrug resistance-associated protein 1. The data set can be described thus: TP_TRANSPORTER: inhibition of EGCG in MRP1-expressing MDCKII cells. The essentials: as §1
Data set [4] deals with T2, ATP-binding cassette sub-family C member 2. The data set can be described thus: TP_TRANSPORTER: inhibition of EGCG in MRP2-expressing MDCKII cells. A digest of the protocol: as §1

T1 sequence (P33527 whole entry): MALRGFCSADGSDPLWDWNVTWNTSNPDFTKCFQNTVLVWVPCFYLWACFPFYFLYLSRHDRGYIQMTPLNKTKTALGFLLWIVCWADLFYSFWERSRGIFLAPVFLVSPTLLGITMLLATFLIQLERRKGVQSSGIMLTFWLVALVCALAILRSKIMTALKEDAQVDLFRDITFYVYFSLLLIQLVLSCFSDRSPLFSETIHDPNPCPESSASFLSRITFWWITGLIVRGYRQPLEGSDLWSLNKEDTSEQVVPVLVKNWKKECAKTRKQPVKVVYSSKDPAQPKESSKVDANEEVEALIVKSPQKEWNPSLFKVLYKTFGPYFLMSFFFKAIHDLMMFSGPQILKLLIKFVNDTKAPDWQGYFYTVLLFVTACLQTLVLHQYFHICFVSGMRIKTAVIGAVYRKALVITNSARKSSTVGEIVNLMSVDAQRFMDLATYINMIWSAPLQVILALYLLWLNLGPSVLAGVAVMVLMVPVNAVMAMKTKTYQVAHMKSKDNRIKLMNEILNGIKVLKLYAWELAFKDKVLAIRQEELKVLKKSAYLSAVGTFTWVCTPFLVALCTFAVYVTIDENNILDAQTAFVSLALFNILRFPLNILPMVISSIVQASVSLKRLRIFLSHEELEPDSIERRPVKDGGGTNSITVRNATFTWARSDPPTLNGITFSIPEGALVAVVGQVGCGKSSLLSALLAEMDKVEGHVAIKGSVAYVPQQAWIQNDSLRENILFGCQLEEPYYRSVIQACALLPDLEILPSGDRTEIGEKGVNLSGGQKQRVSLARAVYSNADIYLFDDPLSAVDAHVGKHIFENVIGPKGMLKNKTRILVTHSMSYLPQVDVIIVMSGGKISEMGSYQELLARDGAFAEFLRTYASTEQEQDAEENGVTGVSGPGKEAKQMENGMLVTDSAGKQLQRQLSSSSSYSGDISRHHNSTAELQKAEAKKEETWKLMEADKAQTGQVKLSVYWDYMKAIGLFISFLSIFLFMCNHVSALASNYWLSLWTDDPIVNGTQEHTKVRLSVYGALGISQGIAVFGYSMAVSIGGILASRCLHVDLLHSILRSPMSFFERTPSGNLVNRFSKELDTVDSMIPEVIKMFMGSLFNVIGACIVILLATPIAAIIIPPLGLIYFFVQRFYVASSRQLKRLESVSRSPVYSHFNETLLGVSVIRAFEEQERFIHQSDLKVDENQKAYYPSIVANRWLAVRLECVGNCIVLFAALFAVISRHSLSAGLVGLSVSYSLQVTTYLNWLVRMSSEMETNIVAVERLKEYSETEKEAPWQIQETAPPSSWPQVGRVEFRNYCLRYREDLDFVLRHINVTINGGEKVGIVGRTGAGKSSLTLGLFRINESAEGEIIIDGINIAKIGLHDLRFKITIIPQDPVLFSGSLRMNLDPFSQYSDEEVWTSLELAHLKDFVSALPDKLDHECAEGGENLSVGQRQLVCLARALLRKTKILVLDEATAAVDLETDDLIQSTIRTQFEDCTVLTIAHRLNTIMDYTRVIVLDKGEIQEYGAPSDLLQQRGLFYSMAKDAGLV

Turning to `COc1c(O)cc(C(=O)O[C@@H]2Cc3c(O)cc(O)cc3O[C@@H]2c2cc(O)c(OC)c(O)c2)cc1O`, the Activity result in data set [1] and in data set [2] was “substrate []” each time. With `COc1c(O)cc(C(=O)O[C@@H]2Cc3c(O)cc(O)cc3O[C@@H]2c2cc(O)c(O)c(O)c2)cc1O`, the Activity entry in data set [1] and in data set [2] was “substrate []” each time.

Regarding `COc1ccc(-c2coc3cc(O)cc(O)c3c2=O)cc1` [BIOCHANIN], the Activity result in data set [3] is “inhibitor []”. Same read-out and setting: the same measure for `COc1cc(/C=C/C(=O)CC(=O)/C=C/c2ccc(O)c(OC)c2)ccc1O` [CURCUMIN]: “inhibitor []”; for `O=c1c(-c2ccc(O)cc2)coc2cc(O)ccc12` [DAIDZEIN]: “inhibitor []”; for `COc1ccc(-c2coc3cc(O)ccc3c2=O)cc1` [FORMONONETIN]: “inhibitor []”. The same measure, in the same setting: the same measure for `O=c1c(-c2ccc(O)cc2)coc2cc(O)cc(O)c12` [GENISTEIN]: “inhibitor []”; for `COc1ccc2c(c1)c(CC(=O)O)c(C)n2C(=O)c1ccc(Cl)cc1` [INDOMETHACIN]: “inhibitor []”. Take `CN(C)C(=O)CCSC(SCCC(=O)O)c1cccc(/C=C/c2ccc3ccc(Cl)cc3n2)c1` (stereo not given) [MK-571]: the Activity entry in data set [4] is “inhibitor []”. As to `CCCN(CCC)S(=O)(=O)c1ccc(C(=O)O)cc1` [PROBENECID], the Activity entry in data set [3] and in data set [4] was “inhibitor []” in each case. Take `COc1cc(CCC(=O)CC(=O)CCc2ccc(O)c(OC)c2)ccc1O` [TETRAHYDROCURCUMIN]: in data set [3], the Activity result is “inhibitor []”.

In the case of `CC[C@]1(O)C[C@H]2CN(CCc3c([nH]c4ccccc34)[C@@](C(=O)OC)(c3cc4c(cc3OC)N(C=O)[C@H]3[C@@](O)(C(=O)OC)[C@H](OC(C)=O)[C@]5(CC)C=CCN6CC[C@]43[C@@H]65)C2)C1` [VINCRISTINE], the Activity result in data set [4] was “inhibitor []”.
